Reference: ChEMBL document CHEMBL1139507, “Application of phosphoramidate pronucleotide technology to abacavir leads to a significant enhancement of antiviral potency” (J Med Chem, 2005)
Where “and” joins values, the source holds several entries; their conditions need not be identical. Equal entries are not always repeated.

Assays:
MT4 = assay: Cytostatic concentration required to inhibit MT-4 cell proliferation; format: functional, Homo sapiens
[1] = test system: Human immunodeficiency virus 1; assay: Effective concentration against human immunodeficiency virus type 1 in MT-4 cells; format: functional, organism-based, MT4
HepG2 [2] = assay: Cytostatic concentration required to inhibit Hep G2.2.15 cell proliferation; format: functional, Homo sapiens
In short: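 Growth inhibition of HepG2 2.2.15 human hepatoma cells (constitutively HBV-producing) measured; CC50 = 50% cytostatic concentration.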

[3] = test system: Human immunodeficiency virus 1; assay: Effective concentration against human immunodeficiency virus type 1 in CEM cells; format: functional, organism-based; conditions: Human immunodeficiency virus 1, CCRF-CEM
In short: (§1)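 HIV-1- and HIV-2-induced cytopathicity in CEM cell cultures, scored at day 4 by microscopic examination of virus-induced giant cell formation; EC50 = concentration inhibiting cytopathicity by 50%.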

[4] = test system: Human immunodeficiency virus 2; assay: Effective concentration against human immunodeficiency virus type 2 in CEM cells; format: functional, organism-based; conditions: Human immunodeficiency virus 2, CCRF-CEM; in short: as §1
Hepatitis B virus [5] = assay: Effective concentration againstHBV in Hep G2.2.15 cells; format: functional, organism-based, HepG2 2.2.15
In short: (§2)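 Anti-HBV activity assayed in HepG2 2.2.15 human hepatoma cells, which constitutively produce HBV; EC50 = 50% effective concentration.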

[6] = test system: Human immunodeficiency virus 2; assay: Effective concentration against human immunodeficiency virus type 2 in MT-4 cells; format: functional, organism-based; conditions: Human immunodeficiency virus 2, MT4
HepG2 [7] = assay: Cytostatic concentration required to inhibit Hep G2 cell proliferation; format: functional; conditions: Homo sapiens
CCRF-CEM = assay: Cytostatic concentration required to inhibit CEM cell proliferation; format: functional; conditions: Homo sapiens
Hepatitis B virus [8] = assay: Effective concentration against HBV in Hep G2.2.15 cells; format: functional, organism-based, HepG2 2.2.15; in short: as §2
[9] = test system: Human immunodeficiency virus 1; assay: Ratio of CC50 to that of EC50 against human immunodeficiency virus type 1 in CEM cells; format: functional, CCRF-CEM
[10] = test system: Human immunodeficiency virus 1; assay: Effective concentration against human immunodeficiency virus type 1 in PBL cells; format: functional, organism-based; conditions: Human immunodeficiency virus 1, PBL
HEL = assay: Cytostatic concentration required to inhibit HEL cell proliferation; format: functional; conditions: Homo sapiens
In short: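 HEL cell proliferation measured in presence of compound; CC50 = 50% cytostatic concentration inhibiting HEL cell proliferation by 50%.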

Human alphaherpesvirus 1 [11] = assay: Effective concentration against thymidine kinase deficient herpes simplex virus (HSV-1) in VMW-1837 strain; conditions: Human alphaherpesvirus 1, VMW-1837
[12] = test system: Human immunodeficiency virus 2; assay: Ratio of CC50 to that of EC50 against human immunodeficiency virus type 2 in CEM cells; format: functional, CCRF-CEM
C3H/3T3 = assay: Cytostatic concentration required to inhibit C3H/3T3 cell proliferation; format: functional; conditions: Mus musculus
Human alphaherpesvirus 2 = assay: Effective concentration against thymidine kinase competent herpes simplex virus (HSV-2) in […]
[13] = test system: Human immunodeficiency virus 2; assay: Effective concentration against human immunodeficiency virus type 2 (ROD) in CEM cells; format: functional, organism-based; conditions: Human immunodeficiency virus 2, CCRF-CEM; in short: as §1
Human alphaherpesvirus 1 [14] = assay: Effective concentration against thymidine kinase deficient herpes simplex virus (HSV-1) in B2006 strain; conditions: Human alphaherpesvirus 1, B2006
Human alphaherpesvirus 1 [15] = assay: Effective concentration against thymidine kinase competent herpes simplex virus (HSV-1) in […]; format: functional, organism-based
In short: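 Confluent HEL cell cultures inoculated with 100 CCID50 of HSV-1 (KOS), HSV-2 (G) or HSV-1 TK- (B2006, VMW-1837); after 1 h adsorption, residual virus removed and cells incubated with varying compound concentrations; cytopathicity recorded once complete in virus controls; EC50 = concentration inhibiting HSV-induced cytopathicity by 50%.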

[16] = test system: Moloney murine sarcoma virus; assay: Effective concentration against murine moloney sarcoma virus in C3H/3T3 cells; format: functional, organism-based
[17] = Terminal elimination half-life in monkey after intravenous dosage; NA = not applicable; format: ADME, organism-based; conditions: cercopithecidae, in vivo
In short: (§3)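 Female cynomolgus monkeys (three, 2.0-3.2 kg) received the succinate salt at 11.5 mg/kg (17.3 µmol/kg), 2.3 mg/mL in 10% DMSO/90% saline, 5 mL/kg, iv on day 1 and orally on day 8 (1-week washout); fasted overnight to ~4 h postdose. Serial plasma to 24 h, acetonitrile deproteination, LC/MS/MS of prodrug, alaninyl-ABC-MP, ABC-MP, ABC, CBV; noncompartmental analysis.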

[18] = Time of maximum concentration was observed in monkey after oral dosage; format: ADME, organism-based; conditions: cercopithecidae, in vivo; in short: as §3
[19] = Apparent half life value in monkey after oral dosage; format: ADME, organism-based; conditions: cercopithecidae, in vivo, read-out: T1/2 app (converted); in short: as §3
[20] = Area under the plasma concentration-time curve in monkey after peroral dosage; format: ADME; conditions: cercopithecidae, po; in short: as §3
[21] = Area under the plasma concentration-time curve in monkey after intravenous dosage; format: ADME; conditions: cercopithecidae; in short: as §3
[22] = Hepatitis B virus, HepG2 2.2.15
[23] = Human immunodeficiency virus 1, MT4

Row | SMILES | CC50 (MT4) | EC50 ([1]; mt4) | CC50 (HepG2 [2]) [µM] | EC50 [3] [µM] | EC50 [4] [µM] | EC50 [6] [µM] | CC50 (HepG2 [7]) [µM] | CC50 (CCRF-CEM) [µM] | CC50 (MT4; Homo sapiens, MT4) [µM] | EC50 [1, 23] [µM] | EC50 (Hepatitis B virus [8]; [22]) [µM] | further results
1 | CCOC(=O)[C@@H](C)NP(=O)(OC[C@@H]1C=C[C@H](n2cnc3c(NC4CC4)nc(N)nc32)C1)Oc1ccccc1 (stereo in doubt; 6a,b) | 4.6 µM | 0.0155 µM | 18 |  |  |  |  |  |  |  |  | 
2 | COC(=O)[C@@H](C)NP(=O)(OC[C@@H]1C=C[C@H](n2cnc3c(NC4CC4)nc(N)nc32)C1)Oc1ccccc1 (stereo in doubt; 3a,b) | 4.3 µM and 4.6 µM | 0.2 µM and 0.037 µM | 17 | 0.05 | 0.05 | 0.26 | 17 | 13 |  |  |  | EC50 (Hepatitis B virus [5]; [22]): 0.55 µM; EC50 (Hepatitis B virus [8]; hepg2 2.2.15): 0.55 µM
3 | COC(=O)CNP(=O)(OC[C@@H]1C=C[C@H](n2cnc3c(NC4CC4)nc(N)nc32)C1)Oc1ccccc1 (stereo partly specified) |  |  |  | 1.8 | 2 | 5.4 | 58 | > 56 | 8.5 | 7.2 | 1 | 
4 | CCOC(=O)[C@@H](C)NP(=O)(OC[C@@H]1C=C[C@H](n2cnc3c(NC4CC4)nc(N)nc32)C1)Oc1ccccc1 (stereo in doubt; 6a) | 0.95 µM | 0.0155 µM | 7.5 |  |  |  |  |  |  |  |  | EC50 (Hepatitis B virus [8]; hepg2 2.2.15): 0.2 µM
5 | COC(=O)[C@@H](C)NP(=O)(OC[C@@H]1C=C[C@H](n2cnc3c(O)nc(N)nc32)C1)Oc1ccccc1 (stereo partly specified) |  |  |  | 1.3 |  |  |  | 78 |  |  |  | SI [9]: 41; EC50 [10]: 0.2 µM; CC50 (HEL): 160 µM; EC50 (Hepatitis B virus [5]; [22]): 0.51 µM; EC50 (Human alphaherpesvirus 1 [11]): 480 µM; SI [12]: 26; CC50 (C3H/3T3): > 20 µM; EC50 (Human alphaherpesvirus 2): 480 µM; EC50 [13]: 3 µM; CC50 (HepG2 [2]; Homo sapiens, HepG2): 200 µM; EC50 (Human alphaherpesvirus 1 [14]): > 800 µM; EC50 (Human alphaherpesvirus 1 [15]): 480 µM; EC50 [16]: 8.8 µM
6 | CCOC(=O)[C@@H](C)NP(=O)(OC[C@@H]1C=C[C@H](n2cnc3c(NC4CC4)nc(N)nc32)C1)Oc1ccccc1 (stereo in doubt; 6) | 8.6 µM | 0.2 µM |  | 0.07 | 0.061 | 0.21 | 18 | 12 |  |  | 0.35 | 
7 | COC(=O)[C@@H](C)NP(=O)(OC[C@@H]1C=C[C@H](n2cnc3c(NC4CC4)nc(N)nc32)C1)Oc1ccccc1 (stereo in doubt; 3a) | 1 µM | 0.027 µM | 10 |  |  |  |  |  |  |  |  | EC50 (Hepatitis B virus [5]; hepg2 2.2.15): 0.4 µM
8 | CC(C)OC(=O)[C@@H](C)NP(=O)(OC[C@@H]1C=C[C@H](n2cnc3c(NC4CC4)nc(N)nc32)C1)Oc1ccccc1 (stereo partly specified) |  |  |  | 0.05 | 0.05 | 0.26 | 17 | 13 | 4.6 | 0.2 | 0.55 | 
9 | CCOC(=O)[C@@H](C)NP(=O)(OC[C@@H]1C=C[C@H](n2cnc3c(NC4CC4)nc(N)nc32)C1)Oc1ccccc1 (stereo in doubt; 6b) | 5 µM | 0.14 µM | 35 |  |  |  |  |  |  |  |  | EC50 (Hepatitis B virus [8]; hepg2 2.2.15): 0.27 µM
10 | C[C@@H](NP(=O)(O)OC[C@@H]1C=C[C@H](n2cnc3c(NC4CC4)nc(N)nc32)C1)C(=O)O |  |  |  | 1.2 |  | 3.4 | 11 | 8.6 | 2.1 | 6.6 | 5 | T1/2 [17]: Not Active; Tmax [18]: 1.3 h; half-life [19]: 0.8 h; AUC [20]: 2.6 µM·h; AUC [21]: 9.2 µM·h
11 | COC(=O)[C@@H](C)NP(=O)(OC[C@@H]1C=C[C@H](n2cnc3c(NC4CC4)nc(N)nc32)C1)Oc1ccccc1 (stereo in doubt; 3b) | 4 µM | 0.11 µM | 35 |  |  |  |  |  |  |  |  | EC50 (Hepatitis B virus [8]; hepg2 2.2.15): 1.5 µM
12 | Nc1nc2c(ncn2[C@H]2C=C[C@@H](CO)C2)c(=O)[nH]1 [CARBOVIR] |  |  |  | 2 | 2.3 |  | 150 | 160 |  |  | 10.5 | EC50 [10]: 0.03 µM; CC50 (HEL): 15 µM; EC50 (Hepatitis B virus [5]; [22]): 10 µM; EC50 (Human alphaherpesvirus 1 [11]): 13 µM; SI [12]: 68; CC50 (C3H/3T3): > 20 µM; EC50 (Human alphaherpesvirus 2): 8 µM; EC50 [13]: 2.3 µM; T1/2 [17]: Not Active; Tmax [18]: 4.7 h; half-life [19]: 6 h; AUC [20]: 0.4 µM·h; AUC [21]: 0.7 µM·h; CC50 (HepG2 [2]; Homo sapiens, HepG2): 150 µM; EC50 (Human alphaherpesvirus 1 [14]): 50 µM; EC50 (Human alphaherpesvirus 1 [15]): 5 µM; EC50 [16]: 6 µM
13 | C[C@@H](NP(=O)(OC[C@@H]1C=C[C@H](n2cnc3c(NC4CC4)nc(N)nc32)C1)Oc1ccccc1)C(=O)OC(C)(C)C (stereo partly specified) |  |  |  | 3.7 | 6 | 3.4 | 11 | 8.6 | 2.1 | 6.6 | 5 | 
14 | COC(=O)C(C)(C)NP(=O)(OC[C@@H]1C=C[C@H](n2cnc3c(NC4CC4)nc(N)nc32)C1)Oc1ccccc1 (stereo partly specified) |  |  |  | 0.067 | 0.064 | 0.11 | 5.5 | > 130 | 8.1 | 0.14 | 0.019 | 
15 | COC(=O)[C@H](C)NP(=O)(OC[C@@H]1C=C[C@H](n2cnc3c(NC4CC4)nc(N)nc32)C1)Oc1ccccc1 (stereo partly specified) |  |  |  | 1.4 | 4.5 | 4.1 | 52 | 46 | 4.5 | 3.4 | 1.3 | 
